{"source": "paper PMC8204328", "about": "(ACS Pharmacology & Translational Science, 2021)", "key": {"[1]": {"system": "C2C12 mouse muscle myotubes", "test": "Insulin-induced Akt-2 phosphorylation in C2C12 myotubes", "type": "cell-based", "conditions": "100 nM insulin; CP-55940 5 μM", "method_in_brief": "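Cultured C2C12 mouse muscle myotubes, mock- or βArr2-siRNA-transfected, exposed to 100 nM insulin with or without the CB1R agonist CP-55940 (5 μM) and test compound (100 nM). Akt phosphorylation by Western blot, β-actin loading control, densitometry quantification; each treatment in duplicate cell aliquots.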"}, "[2]": {"system": "M384S, I105A and M109A mutant hCB1R", "test": "CP55,940-induced βArr2 recruitment in HEK cells expressing mutant hCB1R", "type": "cell-based, human", "conditions": "mutations M384S"}, "[3]": {"conditions": "acute oral 3 mg/kg, male wild-type mice; cited from earlier work"}, "[4]": {"biological_target": "hCB1R (Homo sapiens, UniProt P21554)", "sequence (P21554 whole entry)": "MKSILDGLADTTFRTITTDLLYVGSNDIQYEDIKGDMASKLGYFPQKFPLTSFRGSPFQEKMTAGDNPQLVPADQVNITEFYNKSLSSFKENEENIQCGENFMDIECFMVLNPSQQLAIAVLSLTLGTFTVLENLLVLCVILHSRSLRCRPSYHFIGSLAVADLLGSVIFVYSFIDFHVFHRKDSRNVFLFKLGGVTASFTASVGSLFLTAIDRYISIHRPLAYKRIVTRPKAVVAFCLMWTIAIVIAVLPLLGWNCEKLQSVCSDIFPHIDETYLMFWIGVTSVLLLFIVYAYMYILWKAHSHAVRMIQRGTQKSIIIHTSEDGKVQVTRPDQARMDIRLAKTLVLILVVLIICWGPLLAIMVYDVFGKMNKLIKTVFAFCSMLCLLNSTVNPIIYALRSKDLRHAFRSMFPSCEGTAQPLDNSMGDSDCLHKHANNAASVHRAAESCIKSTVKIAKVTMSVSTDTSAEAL", "type": "cell-based"}, "[5]": {"system": "lean wild-type mice", "test": "Upper GI motility", "type": "in vivo, mouse", "method_in_brief": "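Upper gastrointestinal motility by charcoal transit in lean wild-type mice. The CB1R agonist ACEA is given intraperitoneally at 10 mg/kg, with or without test compound. Test compound is also given without agonist to assess motility alone.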"}, "[6]": {"system": "mice", "test": "Elevated plus maze test", "type": "in vivo, mouse", "method_in_brief": "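The elevated plus maze scores anxiety-like behavior in male wild-type mice after acute oral dosing or 28 days of daily oral dosing with test compound or reference antagonist. Mean ± SEM of 4–6 independent experiments.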"}, "[7]": {"system": "mice", "test": "Hyperambulatory activity in drug-naïve mice", "type": "in vivo, mouse", "conditions": "single oral 3 mg/kg, βArr2-KO mice and wild-type littermates"}}}
{"smiles": "CCCCCCC(C)(C)c1ccc([C@@H]2C[C@H](O)CC[C@H]2CCCO)c(O)c1", "note": "[CP-55940]", "values": [{"measurement": "effect on insulin-induced Akt-2 phosphorylation", "setting": "[1]", "value": "significantly inhibited"}, {"measurement": "CP-55940-induced βArr2 recruitment at mutant hCB1R", "setting": "[2]", "value": "suppression"}]}
{"smiles": "CN=C(NS(=O)(=O)c1ccc(Cl)cc1)N1C[C@H](c2ccccc2)C(c2ccc(Cl)cc2)=N1", "note": "[ibipinabant]", "values": [{"measurement": "brain/plasma ratio", "setting": "[3]", "value": 22, "unit": "%"}, {"measurement": "bias (G/βArr)", "setting": "[4]", "value": "≈ 2"}]}
{"smiles": "CCCCC/C=C\\C/C=C\\C/C=C\\C/C=C\\CCCC(=O)NCCCl", "note": "[ACEA, arachidonoyl chloroethylamine]", "values": [{"measurement": "inhibition of upper GI motility", "setting": "[5]; 10 mg/kg intraperitoneal, lean wild-type mice", "value": 60, "unit": "%"}, {"measurement": "inhibition of upper GI motility, wild-type versus βArr2-KO mice", "setting": "[5]; ACEA alone", "value": "to the same extent"}]}
{"smiles": "Cc1c(C(=O)NN2CCCCC2)nn(-c2ccc(Cl)cc2Cl)c1-c1ccc(Cl)cc1", "note": "[rimonabant]", "values": [{"measurement": "anxiogenic behavior, elevated plus maze", "setting": "[6]; acute oral, MRI-1891 up to 30 mg/kg, rimonabant 3 mg/kg", "value": "highly anxiogenic"}, {"measurement": "anxiogenic behavior, elevated plus maze", "setting": "[6]; chronic 28 days, MRI-1891 1 and 10 mg/kg/day, rimonabant 3 mg/kg/day", "value": "induced strong anxiety"}, {"measurement": "anxiogenic response, elevated plus maze", "setting": "[6]; single oral 3 mg/kg, βArr2-KO mice and wild-type littermates", "value": "identical, strong anxiogenic responses in both strains"}, {"measurement": "hyperambulatory activity", "setting": "[7]", "value": "similar, long-lasting hyperambulatory activity"}, {"measurement": "upper GI motility in the absence of CB1R agonist (in vivo inverse agonism)", "setting": "[5]; MRI-1891 3 and 10 mg/kg", "value": "similar"}]}
